{"source": "ChEMBL document CHEMBL4312006", "about": "“A novel chalcone derivative as Nrf2 activator attenuates learning and memory impairment in a scopolamine-induced mouse model” (Eur J Med Chem, 2020)", "key": {"[1]": {"molecular_target": "Keap1/Nrf2 (Homo sapiens) (UniProt Q16236+Q14145)", "sequence (Q14145 whole entry, looked up)": "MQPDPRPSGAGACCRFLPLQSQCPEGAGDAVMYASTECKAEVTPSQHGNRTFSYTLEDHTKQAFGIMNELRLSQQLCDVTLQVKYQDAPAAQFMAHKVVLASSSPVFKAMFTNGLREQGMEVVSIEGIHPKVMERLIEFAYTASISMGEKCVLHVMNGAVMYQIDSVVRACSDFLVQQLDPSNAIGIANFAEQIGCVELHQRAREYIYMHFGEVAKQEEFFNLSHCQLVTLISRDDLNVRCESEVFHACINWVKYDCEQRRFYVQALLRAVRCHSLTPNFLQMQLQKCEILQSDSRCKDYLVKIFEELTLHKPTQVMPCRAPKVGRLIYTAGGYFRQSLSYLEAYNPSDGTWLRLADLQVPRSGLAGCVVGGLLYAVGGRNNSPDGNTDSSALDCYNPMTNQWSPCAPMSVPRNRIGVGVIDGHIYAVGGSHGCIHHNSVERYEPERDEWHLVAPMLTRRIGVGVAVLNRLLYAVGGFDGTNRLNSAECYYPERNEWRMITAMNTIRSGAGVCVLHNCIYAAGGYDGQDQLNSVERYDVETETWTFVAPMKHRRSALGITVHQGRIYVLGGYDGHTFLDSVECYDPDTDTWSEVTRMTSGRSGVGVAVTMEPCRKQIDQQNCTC", "sequence (Q16236 whole entry, looked up)": "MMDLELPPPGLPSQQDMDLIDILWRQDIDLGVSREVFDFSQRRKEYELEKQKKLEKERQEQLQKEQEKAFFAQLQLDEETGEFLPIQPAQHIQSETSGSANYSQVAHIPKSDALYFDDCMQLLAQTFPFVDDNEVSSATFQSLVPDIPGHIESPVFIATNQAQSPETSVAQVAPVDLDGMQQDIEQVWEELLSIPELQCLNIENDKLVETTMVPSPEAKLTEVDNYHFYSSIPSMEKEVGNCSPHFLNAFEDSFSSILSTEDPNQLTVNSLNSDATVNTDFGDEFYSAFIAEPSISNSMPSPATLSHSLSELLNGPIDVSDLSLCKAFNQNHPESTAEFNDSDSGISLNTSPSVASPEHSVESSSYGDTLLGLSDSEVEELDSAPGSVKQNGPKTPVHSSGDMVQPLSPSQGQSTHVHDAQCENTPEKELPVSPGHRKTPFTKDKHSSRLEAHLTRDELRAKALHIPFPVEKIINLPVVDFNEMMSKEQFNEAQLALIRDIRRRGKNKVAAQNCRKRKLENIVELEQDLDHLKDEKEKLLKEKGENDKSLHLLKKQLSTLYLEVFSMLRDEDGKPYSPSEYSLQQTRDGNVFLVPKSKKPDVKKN", "test": "(§1) Activation of NRF2 in human U2OS cells co-expressing Keap1 (unknown origin) assessed as induction of NRF2 translocation to nucleus incubated for 6 hrs by beta-galactosidase based chemiluminescent assay", "type": "cell-based", "outline": "(§2)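 PathHunter U2OS cells engineered to co-express enzyme donor-tagged NRF2 and nuclear-localized enzyme acceptor; Nrf2 nuclear translocation reconstitutes β-galactosidase. Cells in 96-well plates exposed to a range of compound concentrations for 6 h at room temperature (20–23 °C), then 1 h with detection reagent in the dark; chemiluminescence (RLU) read. EC50 from concentration-response curve, mean ± SEM, triplicate.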"}, "Keap1/Nrf2": {"molecular_target": "Keap1/Nrf2 (Homo sapiens, UniProt Q14145+Q16236)", "sequence (Q16236 whole entry)": "as the sequence (Q16236 whole entry, looked up) above", "sequence (Q14145 whole entry)": "as the sequence (Q14145 whole entry, looked up) above", "test": "as §1", "type": "cell-based", "outline": "as §2"}, "[2]": {"molecular_target": "T1, Nuclear factor erythroid 2-related factor 2 (Mus musculus) (UniProt Q60795)", "T1 sequence (whole entry)": "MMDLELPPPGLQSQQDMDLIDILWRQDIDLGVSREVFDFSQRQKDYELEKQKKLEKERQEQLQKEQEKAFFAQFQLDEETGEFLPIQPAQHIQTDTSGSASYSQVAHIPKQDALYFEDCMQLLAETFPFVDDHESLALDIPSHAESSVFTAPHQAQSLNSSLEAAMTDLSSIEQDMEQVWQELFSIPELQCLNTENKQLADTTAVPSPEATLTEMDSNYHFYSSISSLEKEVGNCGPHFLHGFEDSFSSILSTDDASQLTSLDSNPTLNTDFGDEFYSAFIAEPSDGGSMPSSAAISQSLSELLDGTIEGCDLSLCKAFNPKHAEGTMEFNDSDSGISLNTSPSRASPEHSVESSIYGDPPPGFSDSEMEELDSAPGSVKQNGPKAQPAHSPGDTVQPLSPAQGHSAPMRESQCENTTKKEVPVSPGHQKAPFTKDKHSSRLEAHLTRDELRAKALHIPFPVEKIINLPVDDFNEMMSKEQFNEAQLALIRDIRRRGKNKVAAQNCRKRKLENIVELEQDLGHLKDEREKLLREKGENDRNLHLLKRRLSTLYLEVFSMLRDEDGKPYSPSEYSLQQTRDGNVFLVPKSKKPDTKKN", "test": "Activation of NRF2 in mouse BV2 cells assessed as increase in GCLM mRNA level at 0.1 to 10 uM incubated for 8 hrs by qRT-PCR analysis", "type": "cell-based", "outline": "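BV-2 microglia grown in RPMI 1640 with 10% FBS, 2.05 mM L-glutamine and penicillin-streptomycin at 37 °C, 5% CO2. Cells exposed to a range of compound concentrations for 8 h. Ho-1 or Gclm mRNA measured by qRT-PCR and expressed relative to untreated control. Means ± SEM, one-way ANOVA with Dunnett's test.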"}, "[3]": {"molecular_target": "T1, Nuclear factor erythroid 2-related factor 2 (Mus musculus)", "test": "Activation of NRF2 in mouse BV2 cells assessed as increase in GCLM protein expression at 3 uM incubated for 6 hrs by Western blot analysis", "type": "cell-based", "outline": "(§3)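 BV-2 cells washed in ice-cold PBS and lysed on ice for 40 min in RIPA buffer with protease inhibitors. Nuclear fractions prepared separately. 10 μg protein run on SDS-PAGE and blotted to PVDF. Membranes blocked in 5% skim milk/TBST and probed overnight at 4 °C for Nrf2, HO-1, GCLM or SOD1. HRP secondary with ECL detection. Band densities normalised to Lamin B1 or β-actin.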"}, "[4]": {"molecular_target": "T1, Nuclear factor erythroid 2-related factor 2 (Mus musculus)", "test": "Activation of NRF2 in mouse BV2 cells assessed as increase in HO1 protein expression incubated for 12 hrs by Western blot analysis", "type": "cell-based", "outline": "as §3"}, "[5]": {"molecular_target": "T1, Nuclear factor erythroid 2-related factor 2 (Mus musculus)", "test": "Activation of NRF2 in mouse BV2 cells assessed as increase in GCLM protein expression incubated for 12 hrs by Western blot analysis", "type": "cell-based", "outline": "as §3"}, "[6]": {"molecular_target": "T1, Nuclear factor erythroid 2-related factor 2 (Mus musculus)", "test": "Activation of NRF2 in mouse BV2 cells assessed as increase in HO1 protein expression at 10 uM incubated for 12 hrs by Western blot analysis", "type": "cell-based", "outline": "as §3"}, "[7]": {"molecular_target": "T1, Nuclear factor erythroid 2-related factor 2 (Mus musculus)", "test": "Activation of NRF2 in mouse BV2 cells assessed as inhibition of LPS-stimulated iNOS expression preincubated for 3 hrs followed by LPS stimulation for 24 hrs by Western blot analysis", "type": "cell-based", "outline": "(§4)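 LPS-stimulated BV-2 cells pretreated with compound for 3 h. iNOS immunoblot (1:500) on 10 μg RIPA lysate protein, detected by ECL. Densities normalised to β-actin or Lamin B1 and compared with LPS-treated control.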"}, "[8]": {"molecular_target": "T1, Nuclear factor erythroid 2-related factor 2 (Mus musculus)", "test": "Activation of NRF2 in mouse BV2 cells assessed as inhibition of LPS-stimulated iNOS expression at 10 uM preincubated for 3 hrs followed by LPS stimulation for 24 hrs by Western blot analysis relative to control", "type": "cell-based", "parameters": "scale not given: the % may be the effect or the level left", "outline": "as §4"}, "[9]": {"molecular_target": "T1, Nuclear factor erythroid 2-related factor 2 (Mus musculus)", "test": "Activation of NRF2 in mouse BV2 cells assessed reduction in LPS-stimulated IL-6 level preincubated for 3 hrs followed by LPS stimulation for 24 hrs by ELISA", "type": "cell-based", "outline": "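BV-2 cells pre-incubated with a range of compound concentrations for 3 h, then stimulated with 0.2 μg/mL LPS for 24 h. TNF-α or IL-6 in the culture medium quantified by sandwich ELISA kits. Compared with LPS-treated control by one-way ANOVA with Dunnett's test.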"}, "BV-2": {"tested_on": "BV-2", "test": "Inhibition of H2O2-stimulated ROS production in mouse BV2 cells preincubated for 24 hrs followed by H2O2 stimulation for 20 mins by DCFH-DA dye based assay", "type": "functional, cell-based", "outline": "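BV-2 cells treated with a range of compound concentrations for 24 h at 37 °C. Loaded with 20 μM DCFH-DA for 40 min, then 200 μM H2O2 added for 20 min at 37 °C in the dark. DCF fluorescence read at ex 480 nm / em 530 nm. Compared with H2O2-treated control.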"}, "[10]": {"molecular_target": "T1, Nuclear factor erythroid 2-related factor 2 (Mus musculus)", "test": "Activation of NRF2 in mouse BV2 cells upregulation of SOD1 protein expression incubated for 6 hrs by Western blot analysis", "type": "cell-based", "outline": "as §3"}, "[11]": {"molecular_target": "T1, Nuclear factor erythroid 2-related factor 2 (Mus musculus)", "test": "Activation of NRF2 in mouse BV2 cells assessed as inhibition of H2O2-induced reduction in SOD activity incubated for 6 hrs followed by H2O2 stimulation and measured after 18 hrs by WST-1 based assay", "type": "cell-based", "outline": "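BV-2 cells (1.0×10^6) treated with compound for 24 h, or for 6 h followed by 400 μM H2O2 for 18 h. Cells washed, sonicated in ice-cold PBS and centrifuged; supernatant assayed by WST-1/superoxide inhibition. Activity derived from the IC50 of the inhibition curve and given as U/mg protein (1 U = 50% inhibition of WST-1 reduction).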"}, "[12]": {"test": "Stability in rat plasma assessed as compound remaining after 30 mins", "type": "ADME, cell-free", "settings": "read-out: Stability"}, "CYP2D6": {"molecular_target": "CYP2D6 (Homo sapiens, UniProt P10635)", "sequence (P10635 whole entry)": "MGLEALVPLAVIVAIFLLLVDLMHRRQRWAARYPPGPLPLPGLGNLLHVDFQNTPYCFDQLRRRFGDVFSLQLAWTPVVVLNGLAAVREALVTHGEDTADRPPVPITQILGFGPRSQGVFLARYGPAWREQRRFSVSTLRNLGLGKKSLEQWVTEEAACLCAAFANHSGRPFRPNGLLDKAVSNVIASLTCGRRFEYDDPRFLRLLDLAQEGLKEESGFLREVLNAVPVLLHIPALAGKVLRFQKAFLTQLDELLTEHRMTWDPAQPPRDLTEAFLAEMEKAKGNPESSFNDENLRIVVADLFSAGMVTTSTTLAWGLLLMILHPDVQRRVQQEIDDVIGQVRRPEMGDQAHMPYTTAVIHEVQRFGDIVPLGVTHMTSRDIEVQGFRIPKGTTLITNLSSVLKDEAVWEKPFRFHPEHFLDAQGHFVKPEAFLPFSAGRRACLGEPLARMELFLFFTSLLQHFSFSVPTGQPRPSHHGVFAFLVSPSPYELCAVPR", "test": "Inhibition of CYP2D6 (unknown origin) assessed as remaining activity relative to control", "type": "ADME"}, "CYP2C9": {"molecular_target": "CYP2C9 (Homo sapiens, UniProt P11712)", "sequence (P11712 whole entry)": "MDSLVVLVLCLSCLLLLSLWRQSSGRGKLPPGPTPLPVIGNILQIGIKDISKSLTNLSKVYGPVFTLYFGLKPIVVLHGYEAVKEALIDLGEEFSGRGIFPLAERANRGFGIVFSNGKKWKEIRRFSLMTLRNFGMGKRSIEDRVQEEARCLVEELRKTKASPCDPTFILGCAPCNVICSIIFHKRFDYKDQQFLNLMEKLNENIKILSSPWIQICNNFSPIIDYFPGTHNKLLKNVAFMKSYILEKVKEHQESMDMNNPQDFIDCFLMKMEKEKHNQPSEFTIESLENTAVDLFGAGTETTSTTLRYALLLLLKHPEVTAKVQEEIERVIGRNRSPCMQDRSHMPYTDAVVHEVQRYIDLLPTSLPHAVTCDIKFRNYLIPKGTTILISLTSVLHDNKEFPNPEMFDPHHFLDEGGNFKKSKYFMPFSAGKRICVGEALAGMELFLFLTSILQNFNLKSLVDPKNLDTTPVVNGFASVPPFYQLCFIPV", "test": "Inhibition of CYP2C9 (unknown origin) assessed as remaining activity relative to control", "type": "ADME"}, "Mus musculus": {"tested_on": "Mus musculus", "test": "Effect on mean number of arm entries in C57BL/6 mouse model of scopolamine-induced amnesia at 30 mg/kg, po administered for 5 days and measured on day 5 after 30 mins of scopolamine stimulation by Y-maze test", "type": "ADME, organism-based", "settings": "in vivo", "outline": "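Male C57BL/6N mice given 30 mg/kg/day compound in saline by gavage for 5 days. Scopolamine 2 mg/kg in saline given i.p. 30 min before testing on the last day. Mice handled daily for 7 days beforehand. Free exploration of a three-arm Y-maze for 10 min, with entries scored manually (all four paws). Alternation = consecutive entries into three different arms.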"}, "[13]": {"test": "Lipophilicity, log P of the compound", "type": "physicochemical", "settings": "octanol/water"}}, "note": "Calls of active or inactive are those of the source. The rule behind the calls is not given here.", "data": [{"compound": "CN1CCN(C(=O)COc2ccc(C(=O)/C=C/c3ccccc3C(F)(F)F)cc2)CC1.Cl", "values": [{"measurement": "Activity", "setting": "[1]", "result": "Dose-dependent effect"}, {"measurement": "EC50", "setting": "Keap1/Nrf2", "result": 630, "unit": "nM"}, {"measurement": "Activity", "setting": "[2]", "result": "Active"}, {"measurement": "Activity", "setting": "[3]", "result": "Active"}, {"measurement": "Activity", "setting": "[4]", "result": "Dose-dependent effect"}, {"measurement": "Activity", "setting": "[5]", "result": "Dose-dependent effect"}, {"measurement": "fold change (FC)", "setting": "[6]", "result": "> 7"}, {"measurement": "Activity", "setting": "[7]", "result": "Dose-dependent effect"}, {"measurement": "Activity", "setting": "[8]", "result": 100, "unit": "%"}, {"measurement": "Activity", "setting": "[9]", "result": "Dose-dependent effect"}, {"measurement": "inhibition", "setting": "BV-2", "result": "Dose-dependent effect"}, {"measurement": "Activity", "setting": "[10]", "result": "Dose-dependent effect"}, {"measurement": "Activity", "setting": "[11]", "result": "Active"}, {"measurement": "remaining at 0.5 h", "setting": "[12]", "result": 99.3, "unit": "%"}, {"measurement": "activity", "setting": "CYP2D6", "result": "> 100", "unit": "%"}, {"measurement": "activity", "setting": "CYP2C9", "result": 95.1, "unit": "%"}, {"measurement": "activity", "setting": "Mus musculus", "result": "Non-Toxic"}, {"measurement": "logP", "setting": "[13]", "result": 3.22}]}]}
